The results in this text go back to ChEMBL document CHEMBL1275555, “Genetic heterogeneity in pbp genes among clinically isolated group B Streptococci with reduced penicillin susceptibility” (2008).

As usually defined, the MIC is the least concentration at which growth counts as inhibited. A high value points to a less susceptible organism.

The structures appear in SMILES notation. Converted amounts (≈) assume the structure as drawn.

Test [1] relates to Streptococcus sp. 'group B'. As to the kind of experiment: Antimicrobial activity against Group B Streptococcus serotype Ia N1 harboring E63K mutation in PBP 2A and L41S mutation in PBP 1B by broth microdilution method. Type of test: functional. The gist of the method: (§1)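 Broth microdilution MICs following CLSI guidelines, using a commercial panel system; GBS clinical isolates and reference strains grown in Todd-Hewitt broth at 37°C. Each strain tested five times to confirm reproducibility, with S. pneumoniae ATCC 49619 as quality-control strain. No β-lactamase activity by acidimetric method in any strain.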

For test [2], the system named is Streptococcus sp. 'group B'. As to the kind of experiment: Antimicrobial activity against Group B streptococcus serotype III N3 by broth microdilution method. The test is classed as functional. A digest of the protocol: (§2)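 Broth microdilution MICs read on a commercial dried panel system (type 3J), following CLSI guidelines. Isolates were grown in Todd-Hewitt broth at 37°C. Each strain was tested five times for reproducibility, with S. pneumoniae ATCC 49619 as the quality-control strain. β-lactamase activity was checked by the acidimetric method.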
On the technique in general: In broth dilution the organism is exposed to a series of concentrations in liquid medium.

Test [3] concerns Streptococcus sp. 'group B'. Briefly: Antimicrobial activity against Group B streptococcus serotype VI R4 harboring Q557E mutation in PBP 2X and T567I, Y262N mutations in PBP 2B by broth microdilution method. Type of test: functional. The gist of the method:
as §1

Test [4] has as its system Streptococcus sp. 'group B'. As to the kind of experiment: Antimicrobial activity against Group B streptococcus serotype V C1 harboring E63K mutation in PBP 2A and L41S mutation in PBP 1B by broth microdilution method. Type of test: functional. A digest of the protocol:
as §1

Test [5] has as its system Streptococcus sp. 'group B'. As to the kind of experiment: Antimicrobial activity against Group B streptococcus serotype Ib C2 harboring E63K mutation in PBP 2A and L41S mutation in PBP 1B by broth microdilution method. The test is classed as functional. A digest of the protocol:
as §1

Test [6] relates to Streptococcus sp. 'group B'. As to the kind of experiment: Antimicrobial activity against Group B streptococcus serotype Ia R7 harboring T77I, F395V and S353F in PBP 2X; V80A and G613R in PBP 2B; and L45P, N163K, N723S and Y470F in PBP 1A by broth microdilution method. Type of test: functional. A digest of the protocol:
as §1

The subject of test [7] is Streptococcus sp. 'group B'. As to the kind of experiment: Antimicrobial activity against Group B streptococcus serotype VI R5 harboring F395L, V405A, R433H, H438Y, and G648A mutations in PBP 2X and T567I mutation in PBP 2B by broth microdilution method. The test is classed as functional. A digest of the protocol:
as §1

For test [8], the system named is Streptococcus sp. 'group B'. As to the kind of experiment: Antimicrobial activity against Group B streptococcus serotype VI N4 harboring E63K mutation in PBP 2A and L41S mutation in PBP 1B by broth microdilution method. The test is classed as functional. A digest of the protocol:
as §1

For test [9], the system named is Streptococcus sp. 'group B'. As to the kind of experiment: Antimicrobial activity against Group B Streptococcus serotype V harboring E63K mutation in PBP 2A and L41S mutation in PBP 1B by broth microdilution method.
For test [10], the system named is Streptococcus sp. 'group B'. As to the kind of experiment: Antimicrobial activity against Group B streptococcus serotype Ib R3 harboring Q557E, A400V mutations in PBP 2X and T567I, G539E mutations in PBP 2B by broth microdilution method. Type of test: functional. A digest of the protocol: as §1
Test [11] has as its system Streptococcus sp. 'group B'. As to the kind of experiment: Antimicrobial activity against Group B streptococcus serotype VI R2 harboring F395L, V405A, R433H, H438Y, and G648A mutations in PBP 2X and T567I mutation in PBP 2B by broth microdilution method. The test is classed as functional. The gist of the method: as §1
Test [12] deals with Streptococcus sp. 'group B'. As to the kind of experiment: Antimicrobial activity against Group B Streptococcus serotype III NEM 316 by broth microdilution method. The test is classed as functional. The gist of the method: as §2
For test [13], the system named is Streptococcus sp. 'group B'. Briefly: Antimicrobial activity against Group B streptococcus serotype VI R6 harboring F395L, V405A, R433H, H438Y, A374V and G648A mutations in PBP 2X and T567I mutation in PBP 2B by broth microdilution method. The test is classed as functional. The gist of the method: as §1
In test [14] the test system is Streptococcus sp. 'group B'. Briefly: Antimicrobial activity against Group B streptococcus R8 harboring T77I, S353F and A514V in PBP 2X; V80A and G613R in PBP 2B; and L45P, N163K, N723S and G527V in PBP 1A by broth microdilution method. The test is classed as functional. A digest of the protocol: as §1
The subject of test [15] is Streptococcus sp. 'group B'. Briefly: Antimicrobial activity against Group B streptococcus serotype VI R1 harboring F395L, V405A, R433H, H438Y, and G648A mutations in PBP 2X and T567I mutation in PBP 2B by broth microdilution method. The test is classed as functional. The gist of the method:
as §1

The test system of test [16] is Streptococcus sp. 'group B'. As to the kind of experiment: Antimicrobial activity against Group B streptococcus serotype Ib N2 harboring E63K mutation in PBP 2A and L41S mutation in PBP 1B by broth microdilution method. Type of test: functional. A digest of the protocol:
as §1

Regarding `CN(C)CCn1nnnc1SCC1=C(C(=O)O)N2C(=O)[C@@H](NC(=O)Cc3csc(N)n3)[C@H]2SC1` [CEFOTIAM], the MIC in test [1] is not above 0.5 µg/mL; in test [2], not above 0.5 µg/mL; in [3], 4 µg/mL (≈ 7.61 µM); in test [4] it was not above 0.5 µg/mL; in test [5], not above 0.5 µg/mL; in test [6], more than 4 µg/mL. The minimum inhibitory concentration (MIC) in test [7] was 2 µg/mL (≈ 3.8 µM); in [8], not above 0.5 µg/mL; in test [9], not above 0.5 µg/mL; in test [10], 4 µg/mL (≈ 7.61 µM); in test [11], 4 µg/mL (≈ 7.61 µM); in test [12], not above 0.5 µg/mL. In addition, the minimal inhibitory concentration (MIC) in test [13] was 4 µg/mL (≈ 7.61 µM); in test [14] it was more than 4 µg/mL; in [15], 4 µg/mL (≈ 7.61 µM); in [16], not above 0.5 µg/mL.
In the case of `CO/N=C(\C(=O)N[C@@H]1C(=O)N2C(C(=O)[O-])=C(C[n+]3ccn4ncccc43)CS[C@H]12)c1nsc(N)n1` [CEFOZOPRAN], the minimal inhibitory concentration (MIC) in test [1] was 0.12 µg/mL (≈ 0.233 µM); in test [2], 0.12 µg/mL (≈ 0.233 µM); in test [3], 0.5 µg/mL (≈ 0.97 µM); in [4], 0.12 µg/mL (≈ 0.233 µM); in [5] it was 0.12 µg/mL (≈ 0.233 µM); in test [6], 2 µg/mL (≈ 3.88 µM). Besides, the MIC in test [7] was found to be 0.5 µg/mL (≈ 0.97 µM); in [8] it was 0.12 µg/mL (≈ 0.233 µM); in test [9], 0.12 µg/mL (≈ 0.233 µM); in test [10], 1 µg/mL (≈ 1.94 µM); in [11], 1 µg/mL (≈ 1.94 µM); in [12], 0.12 µg/mL (≈ 0.233 µM). The minimum inhibitory concentration (MIC) is 0.5 µg/mL (≈ 0.97 µM) in test [13], 1 µg/mL (≈ 1.94 µM) in test [14], 0.5 µg/mL (≈ 0.97 µM) in test [15] and 0.12 µg/mL (≈ 0.233 µM) in test [16].
In the case of `CC[C@H]1OC(=O)[C@H](C)[C@@H](O[C@H]2C[C@@](C)(OC)[C@@H](O)[C@H](C)O2)[C@H](C)[C@@H](O[C@@H]2O[C@H](C)C[C@H](N(C)C)[C@H]2O)[C@](C)(OC)C[C@@H](C)C(=O)[C@H](C)[C@@H](O)[C@]1(C)O` [CLARITHROMYCIN], the minimal inhibitory concentration (MIC) in test [1] is not above 0.12 µg/mL; in [2] it was not above 0.12 µg/mL; in test [3], more than 2 µg/mL; in test [4], not above 0.12 µg/mL; in [5], not above 0.12 µg/mL; in test [6] it was 2 µg/mL (≈ 2.67 µM). Further, the MIC in [7], in test [8], in test [9], in [10], in [11] and in test [12] was not above 0.12 µg/mL in each case. For the same compound, the minimum inhibitory concentration (MIC) is not above 0.12 µg/mL in test [13], 1 µg/mL (≈ 1.34 µM) in test [14], not above 0.12 µg/mL in [15] and not above 0.12 µg/mL in test [16].
Regarding `CCC[C@@H]1C[C@@H](C(=O)N[C@@H]([C@H]2O[C@H](SC)[C@H](O)[C@@H](O)[C@H]2O)[C@H](C)Cl)N(C)C1` [CLINDAMYCIN], the MIC in test [1] was not above 0.12 µg/mL; in test [2], not above 0.12 µg/mL; in [3] it was more than 1 µg/mL; in test [4], not above 0.12 µg/mL; in test [5] it was not above 0.12 µg/mL; in [6], not above 0.12 µg/mL. In addition, the MIC in test [7], in test [8], in test [9], in [10], in test [11] and in test [12] was not above 0.12 µg/mL each time. Also, the MIC in [13], in test [14], in [15] and in [16] was not above 0.12 µg/mL in each case.
Turning to `CC[C@H]1OC(=O)[C@H](C)[C@@H](O[C@H]2C[C@@](C)(OC)[C@@H](O)[C@H](C)O2)[C@H](C)[C@@H](O[C@@H]2O[C@H](C)C[C@H](N(C)C)[C@H]2O)[C@](C)(O)C[C@@H](C)C(=O)[C@H](C)[C@@H](O)[C@]1(C)O` [ERYTHROMYCIN], the minimal inhibitory concentration (MIC) is not above 0.12 µg/mL in test [1]; not above 0.12 µg/mL in test [2]; more than 2 µg/mL in test [3]; not above 0.12 µg/mL in test [4]; not above 0.12 µg/mL in test [5]; more than 2 µg/mL in [6]. The minimum inhibitory concentration (MIC) in test [7], in test [8], in [9], in test [10], in [11] and in test [12] was not above 0.12 µg/mL in each case. The minimum inhibitory concentration (MIC) in test [13] was not above 0.12 µg/mL; in [14] it was more than 2 µg/mL; in [15], not above 0.12 µg/mL; in [16] it was not above 0.12 µg/mL.
